The text below walks through data of ChEMBL document CHEMBL5344470, “Probing the Use of Triphenyl Phosphonium Cation for Mitochondrial Nucleoside Delivery” (ACS Med Chem Lett, 2024).

Series [1] can be described thus: Drug concentration in living human MCF7 cells at 25 uM incubated for 24 hrs by flow cytometry analysis. Particulars: mcf7, 24 h; call rule not given here. The format is ADME, cell-based. In outline:
(§1)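 Living MCF-7 cells incubated 24 h with test compounds at different concentrations; fluorescein-labelled compound uptake quantified by flow cytometry as percentage internalization; mean ± SEM of three independent experiments.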
A general note: Flow cytometry measures light scatter and fluorescence of single cells or particles in a stream.

The subject of a further series is esterase. In words: Stability of compound assessed as pig liver esterase mediated hydrolysis by measuring half life at 50 uM by HPLC analysis. It is filed as ADME, Sus scrofa. A digest of the protocol:
(§2)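 Compounds incubated with pig liver esterase, cell culture medium or MCF-7 cell extracts; decomposition followed by HPLC with direct injection of the biological medium, no sample pretreatment; half-lives determined; hydrolysis metabolite identified by co-injection with authentic sample.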

Series [2] can be described thus: Drug accumulation in living human MCF7 cells at 25 uM incubated for 24 hrs by flow cytometry analysis. Particulars: mcf7, 24 h. The format is ADME, cell-based. In outline:
as §1

Series [3] in a line: Drug localization in mitochondria of human MCF7 cells at 50 uM incubated for 24 hrs by MitoTracker red CMXRos staining based confocal fluorescence microscopy. The format is ADME. The following applies: mcf7, 24 h. A digest of the protocol:
(§3)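 MCF-7 cells incubated 24 h at 37 °C with 50 μM fluorescein-labelled compound; mitochondria stained with 200 nM MitoTracker red CMXRos and nuclei with Hoechst 33342 (10 μg/mL final); cells washed twice with medium, then imaged by confocal microscopy (488 nm fluorescein, 561 nm MitoTracker, 760 nm Hoechst, 63×/1.4 oil objective); untreated cells as control.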

Series [4] is described as follows: Cytotoxicity against human MCF7 cells assessed as cell viability at 100 uM measured after 72 hrs by MTT assay relative to control. It is filed as toxicity, cell-based. The following applies: read-out: Activity. A digest of the protocol: (§4)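 MCF-7 breast cancer cells exposed to test compounds at a range of concentrations (up to 100 μM) for 72 h; cell viability measured and expressed as percentage viability or cell death relative to untreated control.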
In general terms: Tetrazolium assays rely on reduction of a dye to a coloured formazan, in cell work by metabolically active cells.

Series [5] is described as follows: Stability of compound in culture media assessed as compound hydrolysis by measuring half life at 50 uM by HPLC analysis. The format is physicochemical. In outline:
as §2

Series [6] is described as follows: Stability of compound in MCF7 cell extract assessed as compound hydrolysis by measuring half life at 50 uM by HPLC analysis. It is filed as physicochemical. Particulars: human. A digest of the protocol:
as §2

Series [7] is described as follows: Drug metabolism assessed as compound hydrolysis by measuring 2-(6-hydroxy-3-oxo-3H-xanthen-9-yl)-5-((1-((2R,4S,5R)-4-hydroxy-5-(hydroxymethyl)tetrahydrofuran-2-yl)-2-oxo-1,2-dihydropyrimidin-4-yl)carbamoyl)benzoic acid formation. The format is ADME. In outline:
as §2

Series [8] is described as follows: Drug concentration in living human MCF7 cells at 5 uM incubated for 24 hrs by flow cytometry analysis. The format is ADME, cell-based. Particulars: mcf7, 24 h. A digest of the protocol: as §1
Series [9] in a line: Drug concentration in living human MCF7 cells at 50 uM incubated for 24 hrs by flow cytometry analysis. The format is ADME, cell-based. Particulars: mcf7, 24 h. In outline: as §1
A short description of series [10]: Drug localization in mitochondria of human MCF7 cells assessed as appearance of green and red overlapped superimposed images at 100 uM incubated for 24 hrs by MitoTracker red CMXRos staining based super-resolution confocal fluorescence microscopy. The following applies: mcf7, 24 h. It is filed as ADME. In outline: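 Living MCF-7 cells treated 24 h with 100 μM fluorescein-labelled compound, stained with 100 nM MitoTracker red CMXRos and Hoechst 33342 (10 μg/mL final), washed twice with medium; Airyscan super-resolution confocal imaging (488/561/405 nm, 63×); co-localization judged from overlapping green and red areas in superimposed images; untreated cells as control.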

Series [11] is described as follows: Cytotoxicity against human MCF7 cells assessed as cell viability upto 50 uM measured after 72 hrs by MTT assay relative to control. It is filed as toxicity, cell-based. Particulars: read-out: Activity. A digest of the protocol: as §4
A short description of series [12]: Drug concentration in living human MCF7 cells at 10 uM incubated for 24 hrs by flow cytometry analysis. The format is ADME, cell-based. Particulars: mcf7, 24 h. In outline: as §1
A short description of series [13]: Drug localization in cytoplasm of human MCF7 cells at 50 uM incubated for 24 hrs by confocal fluorescence microscopy. The format is ADME, subcellular. Particulars: mcf7, 24 h. In outline: as §3
The nature of series [14]: Drug internalization in living human MCF7 cells at 10 uM incubated for 24 hrs by flow cytometry analysis. It is filed as ADME, cell-based. The following applies: mcf7, 24 h. In outline: as §1
Series [15] can be described thus: Drug internalization in living human MCF7 cells at 5 uM incubated for 24 hrs by flow cytometry analysis. It is filed as ADME, cell-based. Particulars: mcf7, 24 h. In outline: as §1
In series [16] the test system is MCF7. In words: Cytotoxicity against human MCF7 cells assessed as cell death at 10 uM measured after 72 hrs by MTT assay relative to control. The format is toxicity, cell-based. The following applies: mcf7, 72 h. In outline: as §4
Series [17] has as its system MCF7. The series can be described thus: Cytotoxicity against human MCF7 cells assessed as cell death at 50 uM measured after 72 hrs by MTT assay relative to control. The format is toxicity, cell-based. Particulars: mcf7, 72 h. A digest of the protocol: as §4
Series [18] in a line: Drug internalization in living human MCF7 cells at 50 uM incubated for 24 hrs by flow cytometry analysis. The format is ADME, cell-based. The following applies: mcf7, 24 h. In outline: as §1
Series [19] can be described thus: Stability of compound in culture media assessed as compound hydrolysis at 50 uM by HPLC analysis. The format is physicochemical. A digest of the protocol: as §2

SMILES strings stand for the structures.

For `O=C(CCCCCCCCC[P+](c1ccccc1)(c1ccccc1)c1ccccc1)OC[C@H]1O[C@@H](n2ccc(NC(=O)c3ccc(-c4c5ccc(=O)cc-5oc5cc(O)ccc45)c(C(=O)O)c3)nc2=O)C[C@@H]1O.O=C([O-])C(F)(F)F`, the Drug uptake was 96% in series [1]; 96% in series [2]; “Active” in series [3]; 3% in series [8]; 100% in series [9]; “Active” in series [10]. This molecule also had a Drug uptake in series [12] of 24%. The half-life (commonly how long it takes for the measured level to halve) at 50 µM is less than 0.25 h in the series with esterase, more than 17.8 h in [5] and more than 8.4 h in series [6]. Also, in series [4], the viability at 72 h, 100 µM was 60%. Besides, in [7], the Drug metabolism result is “Metabolite_Detected”. The viability at 72 h, up to 50 µM in [11] amounted to 84%.
In the case of `Nc1ccn([C@H]2C[C@H](O)[C@@H](COC(=O)CCCCCCCCC[P+](c3ccccc3)(c3ccccc3)c3ccccc3)O2)c(=O)n1.O=C(O)C(F)(F)F.O=C([O-])C(F)(F)F`, the half-life at 50 µM is less than 0.25 h in the series on esterase, more than 17.8 h in [5] and more than 8.4 h in series [6].
Turning to `O=C(Nc1ccn([C@H]2C[C@H](O)[C@@H](CO)O2)c(=O)n1)c1ccc(-c2c3ccc(=O)cc-3oc3cc(O)ccc23)c(C(=O)O)c1`, the Drug uptake in series [1] is 62%; in series [2], 62%; in series [3], “Not Active”; in series [13], “Active”; in series [8], 2%; in [9], 87%. The molecule also returned a Drug uptake in series [12] of 12%.
As for `O=C(CC[P+](c1ccccc1)(c1ccccc1)c1ccccc1)OC[C@H]1O[C@@H](n2ccc(NC(=O)c3ccc(-c4c5ccc(=O)cc-5oc5cc(O)ccc45)c(C(=O)O)c3)nc2=O)C[C@@H]1O.O=C([O-])C(F)(F)F`, the Drug uptake was 96% in series [1]; more than 95% in [2]; “Active” in series [3]; “Active” in series [13]; 61% in series [14]; 27% in series [8]. The Drug uptake in series [9] worked out at 99%; in series [15], 27%; in series [12], 61%.
`O=C(CCCCC[P+](c1ccccc1)(c1ccccc1)c1ccccc1)OC[C@H]1O[C@@H](n2ccc(NC(=O)c3ccc(-c4c5ccc(=O)cc-5oc5cc(O)ccc45)c(C(=O)O)c3)nc2=O)C[C@@H]1O.O=C([O-])C(F)(F)F`: the Drug uptake was determined as 3% in [1]; 0.4% in [8]; 17% in series [9]; 0.8% in series [12]; 17% in [18]. Also, the results for the Activity in the series on MCF7 [16] and in the series on MCF7 [17] were 61% and 44%, respectively.
For the molecule `Nc1ccn([C@H]2C[C@H](O)[C@@H](COC(=O)CC[P+](c3ccccc3)(c3ccccc3)c3ccccc3)O2)c(=O)n1.O=C(O)C(F)(F)F.O=C([O-])C(F)(F)F`, the half-life at 50 µM was less than 0.25 h in the series on esterase and more than 8.4 h in [6]. Moreover, in series [19], the Stability entry is “Unstable”.
With `Nc1ccn([C@H]2C[C@H](O)[C@@H](COC(=O)CCCCC[P+](c3ccccc3)(c3ccccc3)c3ccccc3)O2)c(=O)n1.O=C(O)C(F)(F)F.O=C([O-])C(F)(F)F`, the figures for the half-life at 50 µM (in the series with esterase; in [5]; in [6]) were less than 0.25 h, more than 17.8 h and more than 8.4 h, respectively.
